# Data taken from PMC2192647 (The Journal of Cell Biology, 2000).
# “Also recorded” adds a separate entry of the source. Like-named read-outs stand apart in the source and are kept apart here.
# B1: HB-EGF: human recombinant heparin-binding EGF-like growth factor, soluble form (protein, UniProt Q99075 63-148, looked up)
# Heparin-binding EGF-like …: DLQEADLDLLRVTLSSKPQALATPNKEEHGKRKKKGKGLGKKRDPCLRKYKDFCIHGECKYVKELRAPSCICHPGYHGERCHGLSL
# What was measured:
# Human keratinocytes [1] = test: Keratinocyte growth; format: cell-based; conditions: 3 d
# How it was run: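 Human keratinocytes kept in supplemented MCDB153. Seeded at 10^5 cells/well in 6-well plates and grown 3 d with or without test compound (1 μM), EGFR neutralizing antibody No. 425 (10 μg/ml) or AG1478 (30 nM). Values are averages of triplicate experiments.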
# Human keratinocytes [2] = test: Keratinocyte migration after wounding; format: cell-based; conditions: for Keratinocyte migration into wound area: 3 d, antibody No. 425 10 μg/ml, AG1478 30 nM, OSU8-1 1 μM; for Block of migration relative to the control: 10 μM, Fig. 6 b
# How it was run: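 Human keratinocytes grown on type I collagen-coated dishes or 6-well plates. At subconfluency, switched to BHE-free medium and scraped with a wide silicone rubber scraper. Washed once to remove floating cells, then re-fed BHE-free medium with or without test compound, antibody No. 425 (10 μg/ml), AG1478 (30 nM), or test compound plus HB-EGF (20 ng/ml). Cultured 3 d at 37°C.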
# EGFR = test: Wound-induced EGFR tyrosine phosphorylation in cultured keratinocytes; format: cell-based, human; conditions: wounded keratinocytes
# How it was run: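 Keratinocytes grown 72 h on collagen-coated 10-cm dishes (5 × 10^5/dish). Starved 2 h in BHE-free medium ± test compound (1 μM), cycloheximide (50 μM) or HB-EGF neutralizing antibody No. 197 (10 μg/ml). Tip-scrape wounded, incubated set times at 37°C. Lysates in Triton/vanadate buffer; EGFR immunoprecipitated overnight at 4°C with protein A-Sepharose. Run on 6% SDS-PAGE, PVDF-blotted, probed, ABC/ECL detection.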
# MMP-3 = MMP-3 (Homo sapiens, UniProt P08254); test: MMP-3 inhibition; format: biochemical; conditions: read-out: IC50 MMP-3
# AP-tag TGF-α [3] = test: TPA-inducible shedding of AP-tag TGF-α in CHO transfectants; format: cell-based, human; conditions: 60 nM TPA; for Percent inhibition at 1 μM TGF-α: 1 μM inhibitor, CHO transfectants
# MMP-9 = MMP-9 (Homo sapiens, UniProt P14780); test: MMP-9 inhibition; format: biochemical; conditions: read-out: IC50 MMP-9
# MMP-1 = molecular target: T1, MMP-1 (Homo sapiens, UniProt P03956); test: MMP-1 inhibition; format: biochemical
# T1 sequence (P03956 100-469): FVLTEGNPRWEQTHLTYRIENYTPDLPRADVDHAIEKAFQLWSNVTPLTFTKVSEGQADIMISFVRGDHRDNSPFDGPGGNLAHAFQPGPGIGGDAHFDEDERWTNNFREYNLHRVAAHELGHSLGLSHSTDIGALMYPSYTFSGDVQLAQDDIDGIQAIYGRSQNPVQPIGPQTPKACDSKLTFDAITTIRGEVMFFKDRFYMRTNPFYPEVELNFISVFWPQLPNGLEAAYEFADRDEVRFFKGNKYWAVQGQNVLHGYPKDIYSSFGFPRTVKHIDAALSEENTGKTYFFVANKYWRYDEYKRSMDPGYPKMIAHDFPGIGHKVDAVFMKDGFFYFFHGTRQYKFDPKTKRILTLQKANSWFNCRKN
# keratinocytes [4] = test: Juxtacrine growth factor assay; format: cell-based, human; conditions: 1 μM, Fig. 7 a
# How it was run: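 Keratinocytes plated at 10^5 cells/well and grown 12 h. Soluble HB-EGF/AR stripped by washing in medium containing 2 M NaCl. Cells fixed in 5% buffered formalin for 5 min, then washed in RPMI 1640/10% FCS. EP170.7 cells (10^5/well) added with [3H]thymidine for 6 h. Thymidine incorporation into EP170.7 DNA measured. Averages of triplicate experiments.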
# EGFR ligands = test: Release of soluble EGFR ligands from wounded keratinocytes; format: cell-based, human; conditions: 1 μM
# How it was run: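 Subconfluent keratinocytes in BHE-free medium tip-scraped in cross-stripes 5 mm apart, washed, then re-fed with or without test compound. Conditioned media collected at several times (37°C). Media added to EP170.7 cells (2 × 10^4/well) for 36 h, then [3H]thymidine (1 μCi/well) for 6 h; DNA incorporation measured. HB-EGF neutralised by preincubating with antibody No. 197 (10 μg/ml final). Four independent experiments.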
# [5] = system: wild-type HB-EGF, TGF-α, and AR; test: TPA-inducible shedding of wild-type ligands in CHO transfectants; format: cell-based, human; conditions: 10 μM, Fig. 2 b
# How it was run: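 CHO cells stably expressing untagged HB-EGF, AR or TGF-α, seeded at 2 × 10^5/6-cm dish, grown 24 h in Ham's F12/10% FCS. Surface-biotinylated with 0.1 mg/ml sulfo-NHS-biotin, 15 min on ice. Preincubated ±10 μM test compound for 10 min, then 30 min at 37°C with TPA plus compound. Ligands immunoprecipitated with specific antibodies and protein A; SDS-PAGE/Western blot, avidin-HRP/ECL detection.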
# keratinocytes [6] = test: Keratinocyte migration assay in a Boyden chamber; format: cell-based, human
# How it was run: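 Keratinocytes grown 72 h on collagen-coated dishes, detached with trypsin-EDTA for ≤1 min, resuspended at 10^5 cells/ml. Samples placed in bottom wells of a 48-well Boyden chamber: recombinant HB-EGF, or serially diluted 48-h wounded-culture conditioned medium, with test compound added top or bottom. Collagen-coated 8-μm polycarbonate membrane; 50 μl cells per top well. Ran 4 h at 37°C. Migrated cells fixed, hematoxylin-stained, counted microscopically.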
# AP-tag AR [7] = test: TPA-inducible shedding of AP-tag AR in CHO transfectants; format: cell-based, human; conditions: 60 nM TPA
# AP-tag AR [8] = test: Wound-induced shedding of AP-tag AR in HaCat transfectants; format: cell-based, human; conditions: 1 μM, 60 min after wounding
# AP-tag TGF-α [9] = test: Wound-induced shedding of AP-tag TGF-α in HaCat transfectants; format: cell-based, human; conditions: 1 μM, 60 min after wounding
# AP-tag HB-EGF [10] = test: TPA-inducible shedding of AP-tag HB-EGF in CHO transfectants; format: cell-based, human; conditions: 60 nM TPA
# AP-tag HB-EGF [11] = test: Wound-induced shedding of AP-tag HB-EGF in HaCat transfectants; format: cell-based, human; conditions: 1 μM, 60 min after wounding
# [12] = system: plasminogen-deficient mice; conditions: plasminogen-deficient mice ref Lund et al. 1999; cited from earlier work
# BALB/c mice = test: In vivo wound assay, full-thickness wounds in mice; conditions: HB-EGF 5 μg/ml in addition to 10 mM OSU8-1, day 6
# How it was run: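 Female BALB/c mice, 8 wk old, housed singly, anaesthetised with diethylether. Two 6-mm full-thickness punch wounds on the back, left open. Each wound received 500 μl daily for 5 d. One side got vehicle (1.5% carboxymethylcellulose in sterile PBS). The other got 10 mM test compound (n = 10) or test compound plus 5 μg/ml HB-EGF (n = 5). Wounds excised day 6, formalin-fixed, sectioned anterior-posterior, anti-cytokeratin stained.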
# Sequence of MMP-3 (P08254 100-477, species assumed): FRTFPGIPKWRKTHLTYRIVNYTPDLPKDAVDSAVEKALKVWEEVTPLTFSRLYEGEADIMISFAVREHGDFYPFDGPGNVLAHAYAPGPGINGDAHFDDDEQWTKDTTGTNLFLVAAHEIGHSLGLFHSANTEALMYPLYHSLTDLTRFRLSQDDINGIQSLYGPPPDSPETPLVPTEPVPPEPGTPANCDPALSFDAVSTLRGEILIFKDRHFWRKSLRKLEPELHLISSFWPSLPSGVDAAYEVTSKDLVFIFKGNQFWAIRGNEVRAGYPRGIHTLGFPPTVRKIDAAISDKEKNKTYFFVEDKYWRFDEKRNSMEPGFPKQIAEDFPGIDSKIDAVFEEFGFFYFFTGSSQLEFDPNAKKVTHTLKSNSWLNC
# Sequence of MMP-9 (P14780 94-707, species assumed): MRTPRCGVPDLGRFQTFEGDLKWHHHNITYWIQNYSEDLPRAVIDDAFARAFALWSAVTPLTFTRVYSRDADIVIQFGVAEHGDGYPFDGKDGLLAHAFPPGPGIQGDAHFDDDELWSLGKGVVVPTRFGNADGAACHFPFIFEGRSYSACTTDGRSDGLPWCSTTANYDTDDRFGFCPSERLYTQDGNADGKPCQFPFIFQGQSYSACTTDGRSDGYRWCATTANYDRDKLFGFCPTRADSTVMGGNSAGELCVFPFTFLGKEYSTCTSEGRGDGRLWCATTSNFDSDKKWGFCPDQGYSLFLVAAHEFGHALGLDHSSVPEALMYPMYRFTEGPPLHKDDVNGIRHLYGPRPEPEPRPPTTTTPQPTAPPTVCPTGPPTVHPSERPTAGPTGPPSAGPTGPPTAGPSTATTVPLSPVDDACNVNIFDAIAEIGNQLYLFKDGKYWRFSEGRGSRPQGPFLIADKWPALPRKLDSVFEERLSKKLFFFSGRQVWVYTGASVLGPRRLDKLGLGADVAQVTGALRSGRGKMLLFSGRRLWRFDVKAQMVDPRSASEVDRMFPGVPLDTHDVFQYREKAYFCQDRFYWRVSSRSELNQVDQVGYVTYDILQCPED
molecule,measurement,setting,value
"COc1cc2ncnc(Nc3cccc(Cl)c3)c2cc1OC [AG1478, reference compound]","Proliferation, % of the control","Human keratinocytes [1]; antibody No. 425 10 μg/ml, AG1478 30 nM",10–15 % of the control
same,Keratinocyte migration into wound area,Human keratinocytes [2],suppressed
"C[C@@H]1C[C@@H]([C@H](O)CC2CC(=O)NC(=O)C2)C(=O)[C@@H](C)C1 [Cycloheximide, cycloheximide]",EGFR activation induced by wounding,EGFR; 50 μM,failed to abrogate; also recorded: did not abrogate
"CNC(=O)[C@H](Cc1cccc2ccccc12)NC(=O)[C@@H](CC(=O)NO)CC(C)C [OSU7-6, [4-(N-hydroxyamino)-2R-isobutylsuccinyl]-L-3-(1-naphthyl)-alanine-N-methylamide]",IC50,MMP-3,2000 pM
same,Percent inhibition at 1 μM TGF-α,AP-tag TGF-α [3]; 30 min,5%
same,IC50,MMP-9,400 pM
same,Block of migration relative to the control,Human keratinocytes [2],~70%
same,IC50,MMP-1; read-out: IC50 MMP-1,350 pM
"CNC(=O)[C@H](Cc1cccc2c1CCCC2)NC(=O)[C@H](CC(C)C)[C@H](C)C(=O)NO [OSU8-1, [4-(N-hydroxyamino)-2R-isobutyl-3S-methylsuccinyl]-L-3-(5,6,7,8-tetra-hydro-1-naphthyl)alanine-N-methylamide]",Juxtacrine growth activity of keratinocytes,keratinocytes [4],slightly upregulated
same,Release of EGFR ligands after wounding,EGFR ligands,abrogated completely
same,"TPA-inducible shedding of wild-type HB-EGF, TGF-α, and AR",[5],abrogation
same,IC50,MMP-3,2900 pM
same,Fold less potent at promoting migration: conditioned medium collected in the presence of OSU8-1,"keratinocytes [6]; 48-h conditioned medium of wounded keratinocytes, 1 μM OSU8-1, Fig. 7 d",~30 fold
same,Effect on migration of keratinocytes induced by conditioned medium,"keratinocytes [6]; various concentrations of OSU8-1 added to the conditioned medium, Fig. 7 e",no effect
same,Percent inhibition at 1 μM AR,"AP-tag AR [7]; 1 μM inhibitor, 30 min, CHO transfectants",70%
same,Block of shedding of AP-tag AR,"AP-tag AR [7]; 1 μM, Fig. 2 a",markedly blocked
same,Block of TPA-inducible shedding of AP-tag AR,"AP-tag AR [7]; 10 μM, Fig. 2 a",significantly blocked
same,Block of shedding of AP-tag TGF-α,"AP-tag TGF-α [3]; 1 μM, Fig. 2 a",partially blocked
same,Block of TPA-inducible shedding of AP-tag TGF-α,"AP-tag TGF-α [3]; 10 μM, Fig. 2 a",significantly blocked
same,Inhibition of wound-induced shedding of AP-tag AR,AP-tag AR [8],effective at inhibiting
same,IC50,MMP-9,300 pM
same,Inhibition of cell growth,"Human keratinocytes [1]; 1 μM, Fig. 7 b",~50%
same,Keratinocyte migration into wound area,Human keratinocytes [2],significantly suppressed
same,EGFR activation after wounding,EGFR; 1 μM,abrogated completely
same,Effect on wound-induced AP-tag TGF-α shedding,AP-tag TGF-α [9],no effect
same,Block of shedding of AP-tag HB-EGF,"AP-tag HB-EGF [10]; 1 μM, Fig. 2 a",markedly blocked
same,Block of TPA-inducible shedding of AP-tag HB-EGF,"AP-tag HB-EGF [10]; 10 μM, Fig. 2 a",significantly blocked
same,IC50,MMP-1; read-out: IC50 MMP-1,300 pM
same,IC50,"MMP-1; read-out: IC50s for all three MMPs, range across MMP-1, MMP-3 and MMP-9",300 to 2900 pM
same,Inhibition of wound-induced shedding of AP-tag HB-EGF,AP-tag HB-EGF [11],effective at inhibiting
"COc1ccc(S(=O)(=O)N2Cc3cc(O)c(O)cc3CC2C(=O)NO)cc1 (centres unmarked) [OSU9-6, [6,7-dihydroxy-3-(N-hydroxycarbamoyl)-2-(4-methoxybenzenesulfonyl)-1,2,3,4-tetrahydroisoquinoline]]",Percent inhibition at 1 μM TGF-α,AP-tag TGF-α [3]; 30 min,5%
same,Block of migration relative to the control,Human keratinocytes [2],~70%
"CCCCCCCCCCCCCC(=O)O[C@@H]1[C@@H](C)[C@@]2(O)[C@@H](C=C(CO)C[C@]3(O)C(=O)C(C)=C[C@@H]23)[C@@H]2C(C)(C)[C@]12OC(C)=O [TPA, 12-O-tetradecanoylphorbol-13-acetate, reference compound]",Induction of shedding of AP-tag AR,AP-tag AR [7]; 30 min,less effective
same,Induction of shedding of AP-tag TGF-α,AP-tag TGF-α [3]; 30 min,induced the shedding
same,Induction of shedding of AP-tag HB-EGF,AP-tag HB-EGF [10]; 30 min,induced the shedding
CNC(=O)[C@H](Cc1c[nH]c2ccccc12)NC(=O)[C@@H](CC(=O)NO)CC(C)C [galardin],Wound healing,[12],completely arrested
B1,Concentration of maximal stimulation of keratinocyte migration,"keratinocytes [6]; recombinant HB-EGF, Boyden chamber, Fig. 7 c",10 ng/mL
same,Keratinocyte migration and regeneration of the epidermis,BALB/c mice,completely restored
